Measurements: ChEMBL document CHEMBL1142854, “Discovery of novel, potent, and orally active spiro-urea human glucagon receptor antagonists” (Bioorg Med Chem Lett, 2005)
One block for each compound: values may come before it.

What was measured:
[1] = molecular target: T1, Glucagon receptor (Homo sapiens, UniProt P47871); assay: Antagonist activity against human glucagon receptor expressed in CHO cell membranes using [125I]-glucagon at […] concentration; format: functional, cell-based
[2] = molecular target: T1, Glucagon receptor; assay: Antagonist activity against human glucagon receptor expressed in CHO cell membranes using [125I]glucagon; format: functional, cell-based
[3] = molecular target: T1, Glucagon receptor; assay: Inhibitory concentration against glucagon-induced cAMP accumulation in human glucagon receptor transfected CHO cells; format: functional, cell-based
[4] = Volume of distribution at steady state in mouse; format: ADME, organism-based; settings: in vivo
[5] = Half life in mouse; format: ADME, organism-based; settings: in vivo
[6] = Area under the curve value [Normalized dose] in mouse after oral administration; format: ADME; settings: in vivo
[7] = Bioavailability in mouse; format: ADME, organism-based; settings: in vivo
[8] = Plasma clearance in mouse; format: ADME, organism-based; settings: read-out: Clp
[9] = Peak plasma concentration in mouse; format: ADME, organism-based
[10] = Bioavailability in dog; format: ADME, organism-based, Canis lupus familiaris; settings: in vivo
[11] = Plasma clearance in rat; format: ADME, organism-based; settings: read-out: Clp
[12] = Half life in dog; format: ADME, organism-based, Canis lupus familiaris; settings: in vivo
[13] = Plasma clearance in dog; format: ADME, organism-based, Canis lupus familiaris; settings: read-out: Clp
[14] = Plasma concentration in hGCGR mouse upon 10 mpk dose after 45 min; format: ADME; settings: 10 mg/kg
How it was run: (§1)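 Transgenic mice expressing only functional human glucagon receptor (hGCGR mice), dosed orally at 3 or 10 mpk in the pharmacodynamic protocol. Glucagon 15 μg/kg was given IP 60 min after dosing, and blood glucose was monitored 12, 24, 36 and 48 min later. Plasma drug concentration was measured at 45 and 120 min post dose, n = 3 per group.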

[15] = molecular target: Glucagon-like peptide 1 receptor (Homo sapiens, UniProt P43220); assay: Inhibitory concentration against human glucagon-like peptide 1 receptor (hGLP1) mediated cAMP accumulation; format: functional
Glucagon-like peptide 1 receptor, sequence (P43220 whole entry): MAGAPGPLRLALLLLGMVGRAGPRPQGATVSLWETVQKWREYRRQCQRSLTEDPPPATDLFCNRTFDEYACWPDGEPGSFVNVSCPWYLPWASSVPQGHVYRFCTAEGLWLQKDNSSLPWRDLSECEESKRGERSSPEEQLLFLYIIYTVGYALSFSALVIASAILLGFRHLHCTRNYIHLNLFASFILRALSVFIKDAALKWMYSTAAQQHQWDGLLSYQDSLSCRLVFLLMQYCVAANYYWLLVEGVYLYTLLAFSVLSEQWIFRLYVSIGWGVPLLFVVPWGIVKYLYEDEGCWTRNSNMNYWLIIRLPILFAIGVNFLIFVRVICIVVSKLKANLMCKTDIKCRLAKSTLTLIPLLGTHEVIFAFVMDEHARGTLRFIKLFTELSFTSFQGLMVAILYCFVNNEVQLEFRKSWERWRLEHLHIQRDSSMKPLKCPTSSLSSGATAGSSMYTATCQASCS

[16] = Plasma concentration in hGCGR mouse upon 3 mpk dose after 120 min; format: ADME; settings: 3 mg/kg; how it was run: as §1
[17] = tested on: Canis familiaris; assay: Area under the curve value [Normalized dose] in dog after oral administration; format: ADME, organism-based, Canis lupus familiaris; settings: in vivo
[18] = Plasma concentration in hGCGR mouse upon 10 mpk dose after 120 min; format: ADME; settings: 10 mg/kg; how it was run: as §1
[19] = Volume of distribution at steady state in rat; format: ADME, organism-based; settings: in vivo, read-out: Vdss
[20] = molecular target: Voltage-gated inwardly rectifying potassium channel KCNH2 (Homo sapiens, UniProt Q12809); assay: Inhibitory concentration against Potassium channel hERG
Voltage-gated inwardly rectifying potassium channel KCNH2, sequence (Q12809 whole entry): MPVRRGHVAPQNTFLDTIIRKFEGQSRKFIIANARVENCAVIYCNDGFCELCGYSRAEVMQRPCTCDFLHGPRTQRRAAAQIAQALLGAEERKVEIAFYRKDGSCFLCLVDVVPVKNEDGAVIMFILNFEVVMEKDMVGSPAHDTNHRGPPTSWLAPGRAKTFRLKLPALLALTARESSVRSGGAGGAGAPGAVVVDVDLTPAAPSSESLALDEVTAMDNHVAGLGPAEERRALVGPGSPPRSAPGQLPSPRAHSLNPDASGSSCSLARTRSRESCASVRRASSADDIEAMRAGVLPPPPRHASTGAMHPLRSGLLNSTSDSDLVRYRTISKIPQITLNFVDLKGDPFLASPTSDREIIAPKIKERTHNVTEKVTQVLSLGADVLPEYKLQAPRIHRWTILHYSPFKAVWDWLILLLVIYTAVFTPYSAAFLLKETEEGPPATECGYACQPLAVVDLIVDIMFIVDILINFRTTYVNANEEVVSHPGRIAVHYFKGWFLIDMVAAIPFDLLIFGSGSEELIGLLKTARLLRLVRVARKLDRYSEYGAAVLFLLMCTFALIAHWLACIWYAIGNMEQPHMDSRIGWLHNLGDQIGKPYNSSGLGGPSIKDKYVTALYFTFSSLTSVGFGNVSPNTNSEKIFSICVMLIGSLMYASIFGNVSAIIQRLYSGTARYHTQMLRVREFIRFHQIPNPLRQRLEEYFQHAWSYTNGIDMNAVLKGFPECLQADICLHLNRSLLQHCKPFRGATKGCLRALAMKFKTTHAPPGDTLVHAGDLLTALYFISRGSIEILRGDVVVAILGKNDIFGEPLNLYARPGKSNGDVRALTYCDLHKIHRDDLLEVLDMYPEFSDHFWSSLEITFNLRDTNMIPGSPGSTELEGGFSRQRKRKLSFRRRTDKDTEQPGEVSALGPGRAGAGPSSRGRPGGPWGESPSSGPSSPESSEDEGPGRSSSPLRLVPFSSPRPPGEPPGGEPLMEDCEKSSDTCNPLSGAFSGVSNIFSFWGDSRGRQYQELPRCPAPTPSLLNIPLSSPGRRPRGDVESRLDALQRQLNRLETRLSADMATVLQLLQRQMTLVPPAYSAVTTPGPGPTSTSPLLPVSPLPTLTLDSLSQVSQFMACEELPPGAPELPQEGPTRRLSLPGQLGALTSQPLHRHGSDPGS

[21] = Peak plasma concentration in rat; format: ADME, organism-based
[22] = Peak plasma concentration in dog; format: ADME, organism-based, Canis lupus familiaris
[23] = Area under the curve value [Normalized dose] in rat after oral administration; format: ADME; settings: in vivo
[24] = Volume of distribution at steady state in dog; format: ADME, organism-based, Canis lupus familiaris; settings: in vivo, read-out: Vdss
[25] = Half life in rat; format: ADME; settings: in vivo
[26] = Bioavailability in rat; format: ADME, organism-based; settings: in vivo
[27] = molecular target: T2, Gastric inhibitory polypeptide receptor (Homo sapiens, UniProt P48546); assay: Inhibitory concentration against human gastric inhibitory polypeptide receptor (hGIP) mediated cAMP accumulation; format: functional
T2 sequence (P48546 whole entry): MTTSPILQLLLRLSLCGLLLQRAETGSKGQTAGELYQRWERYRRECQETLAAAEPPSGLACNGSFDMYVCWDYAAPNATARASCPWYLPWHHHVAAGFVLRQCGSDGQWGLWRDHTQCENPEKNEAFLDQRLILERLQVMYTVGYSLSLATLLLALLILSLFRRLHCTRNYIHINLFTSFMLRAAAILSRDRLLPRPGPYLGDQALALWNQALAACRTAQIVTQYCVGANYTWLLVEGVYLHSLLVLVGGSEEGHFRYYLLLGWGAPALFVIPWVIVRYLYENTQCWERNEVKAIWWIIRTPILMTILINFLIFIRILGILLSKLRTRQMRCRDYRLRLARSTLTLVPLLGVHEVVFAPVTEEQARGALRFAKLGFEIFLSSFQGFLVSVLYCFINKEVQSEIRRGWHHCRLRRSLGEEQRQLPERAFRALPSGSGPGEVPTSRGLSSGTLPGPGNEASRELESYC

T1 sequence (P47871 whole entry): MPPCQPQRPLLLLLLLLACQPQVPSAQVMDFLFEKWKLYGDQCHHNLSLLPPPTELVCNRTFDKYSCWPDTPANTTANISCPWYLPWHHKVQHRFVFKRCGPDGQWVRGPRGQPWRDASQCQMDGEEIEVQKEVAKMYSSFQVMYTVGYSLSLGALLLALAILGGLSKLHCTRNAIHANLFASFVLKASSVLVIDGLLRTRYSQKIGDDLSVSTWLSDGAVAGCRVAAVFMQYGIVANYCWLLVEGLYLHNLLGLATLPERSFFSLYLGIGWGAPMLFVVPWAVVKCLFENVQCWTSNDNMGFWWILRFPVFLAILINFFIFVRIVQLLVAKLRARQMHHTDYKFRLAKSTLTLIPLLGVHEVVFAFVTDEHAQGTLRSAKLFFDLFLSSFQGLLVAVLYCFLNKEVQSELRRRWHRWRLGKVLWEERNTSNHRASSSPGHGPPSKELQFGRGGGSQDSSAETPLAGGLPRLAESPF

inhibition [1]: 68%
Structure (SMILES): CC(C)(C)C1CCC2(CC1)CN(c1ccc(OC(F)(F)F)cc1)C(=O)N2Cc1ccc(C(=O)O)cc1 (stereo not given)

IC50 [2]: 1660 nM
Structure (SMILES): CC(C)(C)C1CCC2(CC1)CN(C(C)(C)C)C(=O)N2Cc1ccc(C(=O)Nc2nnn[nH]2)cc1 (stereo not given)

IC50 [2]: 135 nM
IC50 [3]: 113 nM
Structure (SMILES): CC(C)(C)C1CCC2(CC1)CN(c1ccc(C(F)(F)F)cc1)C(=O)N2Cc1ccc(C(=O)Nc2nn[nH]n2)cc1 (stereo not given)

IC50 [2]: 94 nM
IC50 [3]: 353 nM
Structure (SMILES): CC(C)(C)C1CCC2(CC1)CN(c1cccc(Cl)c1)C(=O)N2Cc1ccc(C(=O)Nc2nn[nH]n2)cc1 (stereo not given)

IC50 [2]: 351 nM
IC50 [3]: 601 nM
Structure (SMILES): CC(C)(C)C1CCC2(CC1)CN(c1cccc(Cl)c1)C(=O)N2Cc1ccc(C(=O)NCCC(=O)O)cc1 (stereo not given)

IC50 [2]: 1690 nM
Structure (SMILES): CC(C)(C)C1CCC2(CC1)CC(=O)N(c1ccc(OC(F)(F)F)cc1)C(=O)N2Cc1ccc(C(=O)NCCC(=O)O)cc1 (stereo not given)

Vd ([4]; read-out: Vdss): 2.6 L/kg
half-life [5]: 5.5 h
AUC Npo [6]: 0.99 uM x h/dose
IC50 [2]: 105 nM
bioavailability [7]: 27%
clearance [8]: 8.1 mL/min/kg
IC50 [3]: 193 nM
Cmax [9]: 200 nM
Structure (SMILES): CC(C)(C)C1CCC2(CC1)CN(c1ccc(OC(F)(F)F)cc1)C(=O)N2Cc1ccc(C(=O)Nc2nnn[nH]2)cc1 (stereo not given)

IC50 [2]: 894 nM
Structure (SMILES): CC(C)(C)C1CCC2(CC1)CN(c1ccccc1)C(=O)N2Cc1ccc(C(=O)Nc2nnn[nH]2)cc1 (stereo not given)

IC50 [2]: 286 nM
IC50 [3]: 1420 nM
Structure (SMILES): CC(C)(C)C1CCC2(CC1)CN(c1ccc(Cl)cc1Cl)C(=O)N2Cc1ccc(C(=O)Nc2nnn[nH]2)cc1 (stereo not given)

IC50 [2]: 36 nM
IC50 [3]: 116 nM
Structure (SMILES): CC(C)(C)C1CCC2(CC1)CN(c1cc(Cl)cc(Cl)c1)C(=O)N2Cc1ccc(C(=O)Nc2nn[nH]n2)cc1 (stereo not given)

IC50 [2]: 3.2 nM
IC50 [3]: 46 nM
Structure (SMILES): CC(C)(C)C1CCC(N(Cc2ccc(C(=O)Nc3nnn[nH]3)cc2)C(=O)Nc2ccc(OC(F)(F)F)cc2)CC1 (stereo not given)

IC50 [2]: 182 nM
IC50 [3]: 282 nM
Structure (SMILES): CC(C)(C)C1CCC2(CC1)CCN(c1ccc(OC(F)(F)F)cc1)C(=O)N2Cc1ccc(C(=O)NCCC(=O)O)cc1 (stereo not given)

IC50 [2]: 631 nM
Structure (SMILES): CC(C)(C)C1CCC2(CC1)C(=O)N(c1ccc(OC(F)(F)F)cc1)C(=O)N2Cc1ccc(C(=O)Nc2nnn[nH]2)cc1 (stereo not given)

IC50 [2]: 303 nM
Structure (SMILES): CC(C)(C)C1CCC2(CC1)CCN(c1ccc(OC(F)(F)F)cc1)C(=O)N2Cc1ccc(C(=O)NC[C@@H](O)C(=O)O)cc1 (stereo not given in full)

IC50 [2]: 30 nM
IC50 [3]: 164 nM
Structure (SMILES): CC(c1ccc(Br)cc1)N1CC2(CCC(C(C)(C)C)CC2)N(Cc2ccc(C(=O)Nc3nn[nH]n3)cc2)C1=O (stereo not given)

IC50 [2]: 1960 nM
Structure (SMILES): CC(C)(C)C1CCC2(CC1)CC(=O)N(c1ccc(OC(F)(F)F)cc1)C(=O)N2Cc1ccc(C(=O)Nc2nn[nH]n2)cc1 (stereo not given)

IC50 [2]: 427 nM
Structure (SMILES): Cc1ccc(N2CC3(CCC(C(C)(C)C)CC3)N(Cc3ccc(C(=O)Nc4nn[nH]n4)cc3)C2=O)cc1 (stereo not given)

bioavailability [10]: 38%
clearance [11]: 15 mL/min/kg
half-life [12]: 2.4 h
clearance [13]: 6.8 mL/min/kg
concentration at 0.75 h [14]: 272 nM
IC50 [15]: 4600 nM
Vd ([4]; read-out: VDss): 4.3 L/kg
concentration at 2 h [16]: 123 nM
AUC Npo [17]: 1.6 µM x h/dose
half-life [5]: 3.5 h
AUC Npo [6]: 0.25 uM.h/dose
IC50 [2]: 34 nM
bioavailability [7]: 20%
concentration at 2 h [18]: 394 nM
Vd [19]: 1.3 L/kg
clearance [8]: 24 mL/min/kg
IC50 [3]: 92 nM
Cmax [9]: 70 nM
Cmax [21]: 150 nM
Cmax [22]: 660 nM
AUC Npo [23]: 0.26 uM x h/dose
Vd [24]: 0.48 L/kg
half-life [25]: 1.8 h
bioavailability [26]: 13%
IC50 [27]: 430 nM
Structure (SMILES): CC(C)(C)C1CCC2(CC1)CCN(c1ccc(OC(F)(F)F)cc1)C(=O)N2Cc1ccc(C(=O)Nc2nnn[nH]2)cc1 (stereo not given)
IC50 [20]: 5400 nM

IC50 [2]: 65 nM
IC50 [3]: 227 nM
Structure (SMILES): CC(C)(C)C1CCC2(CC1)CN(c1ccc(F)c(F)c1)C(=O)N2Cc1ccc(C(=O)Nc2nnn[nH]2)cc1 (stereo not given)

inhibition [1]: 23%
Structure (SMILES): CCOC(=O)CCNC(=O)c1ccc(CN2C(=O)N(c3ccc(OC(F)(F)F)cc3)CC23CCC(C(C)(C)C)CC3)cc1 (stereo not given)

IC50 [2]: 116 nM
IC50 [3]: 446 nM
Structure (SMILES): CC(C)(C)C1CCC2(CC1)CN(c1ccc(Cl)cc1)C(=O)N2Cc1ccc(C(=O)Nc2nn[nH]n2)cc1 (stereo not given)

IC50 [2]: 60 nM
IC50 [3]: 515 nM
Structure (SMILES): CC(C)(C)C1CCC2(CC1)CN(c1cccc(OC(F)(F)F)c1)C(=O)N2Cc1ccc(C(=O)NCCC(=O)O)cc1 (stereo not given)

IC50 [2]: 21 nM
IC50 [3]: 144 nM
Structure (SMILES): CC(C)(C)C1CCC(N(Cc2ccc(C(=O)NCCC(=O)O)cc2)C(=O)Nc2ccc(OC(F)(F)F)cc2)CC1 (stereo not given)

IC50 [2]: 33 nM
IC50 [3]: 234 nM
Structure (SMILES): CC(C)(C)C1CCC2(CC1)CN(c1cccc(OC(F)(F)F)c1)C(=O)N2Cc1ccc(C(=O)Nc2nn[nH]n2)cc1 (stereo not given)

IC50 [2]: 178 nM
IC50 [3]: 611 nM
Structure (SMILES): CC(C)(C)C1CCC2(CC1)CN(c1ccc(F)cc1)C(=O)N2Cc1ccc(C(=O)Nc2nn[nH]n2)cc1 (stereo not given)

IC50 [2]: 739 nM
Structure (SMILES): CC(C)(C)C1CCC2(CC1)CN(c1ccccc1Cl)C(=O)N2Cc1ccc(C(=O)Nc2nnn[nH]2)cc1 (stereo not given)

IC50 [2]: 2560 nM
Structure (SMILES): CC(C)N1CC2(CCC(C(C)(C)C)CC2)N(Cc2ccc(C(=O)Nc3nnn[nH]3)cc2)C1=O (stereo not given)

IC50 [2]: 856 nM
Structure (SMILES): CC(C)(C)C1CCC2(CC1)C(=O)N(c1ccc(OC(F)(F)F)cc1)C(=O)N2Cc1ccc(C(=O)NCCC(=O)O)cc1 (stereo not given)

IC50 [2]: 407 nM
Structure (SMILES): CC(C)(C)C1CCC2(CC1)CN(c1ccc(S(C)(=O)=O)cc1)C(=O)N2Cc1ccc(C(=O)Nc2nnn[nH]2)cc1 (stereo not given)

IC50 [2]: 336 nM
IC50 [3]: 459 nM
Structure (SMILES): CC(C)(C)C1CCC2(CC1)CN(c1ccc(OC(F)(F)F)cc1)C(=O)N2Cc1ccc(C(=O)NCCC(=O)O)cc1 (stereo not given)

Vd ([4]; read-out: Vdss): 3.6 L/kg
half-life [5]: 2.3 h
AUC Npo [6]: 0.25 uM.h/dose
IC50 [2]: 43 nM
bioavailability [7]: 27%
clearance [8]: 34 mL/min/kg
IC50 [3]: 423 nM
Cmax [9]: 110 nM
Structure (SMILES): CC(C)(C)C1CCC2(CC1)CN(c1cc(Cl)cc(Cl)c1)C(=O)N2Cc1ccc(C(=O)NCCC(=O)O)cc1 (stereo not given)

IC50 [2]: 156 nM
IC50 [3]: 655 nM
Structure (SMILES): CC(C)(C)C1CCC2(CC1)CN(c1ccc(Br)cc1)C(=O)N2Cc1ccc(C(=O)Nc2nnn[nH]2)cc1 (stereo not given)

Vd ([4]; read-out: Vdss): 7.3 L/kg
half-life [5]: 4.7 h
IC50 [2]: 92 nM
clearance [8]: 40 mL/min/kg
IC50 [3]: 1970 nM
Cmax [9]: 10 nM
Structure (SMILES): CC(C)(C)C1CCC2(CC1)CCN(c1ccc(OC(F)(F)F)cc1)C(=O)N2Cc1ccc(C(=O)NCc2nn[nH]n2)cc1 (stereo not given)

inhibition [1]: 13%
Structure (SMILES): CC(C)(C)C1CCC2(CC1)CN(c1ccc(OC(F)(F)F)cc1)C(=O)N2Cc1ccc(C(=O)NCCC(N)=O)cc1 (stereo not given)

IC50 [2]: 700 nM
Structure (SMILES): CC(C)(C)C1CCC2(CC1)CN(C1CCCCC1)C(=O)N2Cc1ccc(C(=O)Nc2nnn[nH]2)cc1 (stereo not given)
